In ChEMBL document CHEMBL5376013, “Design, synthesis and biological evaluation of novel morpholinopyrimidine-5-carbonitrile derivatives as dual PI3K/mTOR inhibitors” (RSC Med Chem, 2024):

Assays:
Assay type in all cases: functional
Conditions in all cases: read-out: GI
[1] = system: HL-60; experiment: Antitumor activity against human HL-60 cells assessed as growth inhibition at 10 uM relative to control
Method in brief: (§1)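 After drug addition, plates were incubated 48 h at 37 °C under 5% CO2. Adherent cells were fixed with cold TCA (10% final, 60 min, 4 °C) and suspension cells with 16% final TCA. Staining used 0.4% SRB in 1% acetic acid, solubilized in 10 mM trizma, read at A515. Percent growth was calculated from time-zero, control and treated absorbances.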

[2] = system: RPMI-8226; experiment: Antitumor activity against human RPMI-8226 cells assessed as growth inhibition at 10 uM relative to control; method in brief: as §1
[3] = system: SR; experiment: Antitumor activity against human SR cells assessed as growth inhibition at 10 uM relative to control
Method in brief: (§2)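 Drug exposure 48 h at 37 °C, 5% CO2. Adherent cells fixed with cold TCA (10% final), suspension cells with TCA (16% final). Stained with 0.4% SRB in 1% acetic acid, dissolved in 10 mM Tris, A515. Growth relative to time-zero and untreated control.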

[4] = system: EKVX; experiment: Antitumor activity against human EKVX cells assessed as growth inhibition at 10 uM relative to control; method in brief: as §1
[5] = system: HOP-62; experiment: Antitumor activity against human HOP-62 cells assessed as growth inhibition at 10 uM relative to control; method in brief: as §1
[6] = system: HOP-92; experiment: Antitumor activity against human HOP-92 cells assessed as growth inhibition at 10 uM relative to control; method in brief: as §1
[7] = system: NCI-H226; experiment: Antitumor activity against human NCI-H226 cells assessed as growth inhibition at 10 uM relative to control; method in brief: as §1
[8] = system: NCI-H23; experiment: Antitumor activity against human NCI-H23 cells assessed as growth inhibition at 10 uM relative to control; method in brief: as §1
[9] = system: NCI-H322M; experiment: Antitumor activity against human NCI-H322M cells assessed as growth inhibition at 10 uM relative to control; method in brief: as §1
[10] = system: NCI-H460; experiment: Antitumor activity against human NCI-H460 cells assessed as growth inhibition at 10 uM relative to control; method in brief: as §1
[11] = system: NCI-H522; experiment: Antitumor activity against human NCI-H522 cells assessed as growth inhibition at 10 uM relative to control; method in brief: as §1
[12] = system: COLO 205; experiment: Antitumor activity against human COLO 205 cells assessed as growth inhibition at 10 uM relative to control; method in brief: as §1
[13] = system: HCC 2998; experiment: Antitumor activity against human HCC 2998 cells assessed as growth inhibition at 10 uM relative to control; method in brief: as §1
[14] = system: HCT-116; experiment: Antitumor activity against human HCT-116 cells assessed as growth inhibition at 10 uM relative to control; method in brief: as §1
[15] = system: HT-29; experiment: Antitumor activity against human HT-29 cells assessed as growth inhibition at 10 uM relative to control; method in brief: as §1
[16] = system: KM12; experiment: Antitumor activity against human KM12 cells assessed as growth inhibition at 10 uM relative to control; method in brief: as §1
[17] = system: SW-620; experiment: Antitumor activity against human SW-620 cells assessed as growth inhibition at 10 uM relative to control; method in brief: as §2
[18] = system: SF-268; experiment: Antitumor activity against human SF-268 cells assessed as growth inhibition at 10 uM relative to control; method in brief: as §1
[19] = system: SF-295; experiment: Antitumor activity against human SF-295 cells assessed as growth inhibition at 10 uM relative to control; method in brief: as §1
[20] = system: SF-539; experiment: Antitumor activity against human SF-539 cells assessed as growth inhibition at 10 uM relative to control; method in brief: as §1
[21] = system: SNB-19; experiment: Antitumor activity against human SNB-19 cells assessed as growth inhibition at 10 uM relative to control; method in brief: as §2
[22] = system: SNB-75; experiment: Antitumor activity against human SNB-75 cells assessed as growth inhibition at 10 uM relative to control; method in brief: as §2
[23] = system: U-251; experiment: Antitumor activity against human U-251 cells assessed as growth inhibition at 10 uM relative to control; method in brief: as §2
[24] = system: Malme-3M; experiment: Antitumor activity against human Malme-3M cells assessed as growth inhibition at 10 uM relative to control; method in brief: as §1
[25] = system: M14; experiment: Antitumor activity against human M14 cells assessed as growth inhibition at 10 uM relative to control; method in brief: as §1
[26] = system: MDA-MB-435; experiment: Antitumor activity against human MDA-MB-435 cells assessed as growth inhibition at 10 uM relative to control; method in brief: as §1
[27] = system: SK-MEL-2; experiment: Antitumor activity against human SK-MEL-2 cells assessed as growth inhibition at 10 uM relative to control; method in brief: as §1
[28] = system: SK-MEL-28; experiment: Antitumor activity against human SK-MEL-28 cells assessed as growth inhibition at 10 uM relative to control; method in brief: as §2
[29] = system: SK-MEL-5; experiment: Antitumor activity against human SK-MEL-5 cells assessed as growth inhibition at 10 uM relative to control; method in brief: as §2
[30] = system: UACC-257; experiment: Antitumor activity against human UACC-257 cells assessed as growth inhibition at 10 uM relative to control; method in brief: as §2
[31] = system: UACC-62; experiment: Antitumor activity against human UACC-62 cells assessed as growth inhibition at 10 uM relative to control; method in brief: as §2
[32] = system: IGROV-1; experiment: Antitumor activity against human IGROV-1 cells assessed as growth inhibition at 10 uM relative to control; method in brief: as §1
[33] = system: OVCAR-4; experiment: Antitumor activity against human OVCAR-4 cells assessed as growth inhibition at 10 uM relative to control; method in brief: as §1
[34] = system: OVCAR-5; experiment: Antitumor activity against human OVCAR-5 cells assessed as growth inhibition at 10 uM relative to control; method in brief: as §1
[35] = system: NCI/ADR-RES; experiment: Antitumor activity against human NCI-ADR-RES cells assessed as growth inhibition at 10 uM relative to control; method in brief: as §1
[36] = system: SK-OV-3; experiment: Antitumor activity against human SK-OV-3 cells assessed as growth inhibition at 10 uM relative to control; method in brief: as §2
[37] = system: 786-0; experiment: Antitumor activity against human 786-0 cells assessed as growth inhibition at 10 uM relative to control; method in brief: as §1
[38] = system: A498; experiment: Antitumor activity against human A498 cells assessed as growth inhibition at 10 uM relative to control; method in brief: as §1
[39] = system: CAKI-1; experiment: Antitumor activity against human CAKI-1 cells assessed as growth inhibition at 10 uM relative to control; method in brief: as §1
[40] = system: RXF 393; experiment: Antitumor activity against human RXF 393 cells assessed as growth inhibition at 10 uM relative to control; method in brief: as §1
[41] = system: SN12C; experiment: Antitumor activity against human SN12C cells assessed as growth inhibition at 10 uM relative to control; method in brief: as §2
[42] = system: TK-10; experiment: Antitumor activity against human TK-10 cells assessed as growth inhibition at 10 uM relative to control; method in brief: as §2
[43] = system: UO-31; experiment: Antitumor activity against human UO-31 cells assessed as growth inhibition at 10 uM relative to control; method in brief: as §2
[44] = system: MDA-MB-231; experiment: Antitumor activity against human MDA-MB-231 cells assessed as growth inhibition at 10 uM relative to control; method in brief: as §1
[45] = system: Hs-578T; experiment: Antitumor activity against human Hs-578T cells assessed as growth inhibition at 10 uM relative to control; method in brief: as §1
[46] = system: T47D; experiment: Antitumor activity against human T47D cells assessed as growth inhibition at 10 uM relative to control; method in brief: as §2

Q: What does the source list for `N#Cc1c(-c2ccc(Cl)cc2)nc(NN2C(=O)CCC2=O)nc1N1CCOCC1`?
A: inhibition of growth at 10 µM [1]: < 1%; inhibition of growth at 10 µM [2]: < 1%; inhibition of growth at 10 µM [3]: < 1%; inhibition of growth at 10 µM [4]: < 1%; inhibition of growth at 10 µM [5]: < 1%; inhibition of growth at 10 µM [6]: < 1%; inhibition of growth at 10 µM [7]: < 1%; inhibition of growth at 10 µM [8]: < 1%; inhibition of growth at 10 µM [9]: < 1%; inhibition of growth at 10 µM [10]: < 1%; inhibition of growth at 10 µM [11]: 16%; inhibition of growth at 10 µM [12]: < 1%; inhibition of growth at 10 µM [13]: < 1%; inhibition of growth at 10 µM [14]: < 1%; inhibition of growth at 10 µM [15]: < 1%; inhibition of growth at 10 µM [16]: < 1%; inhibition of growth at 10 µM [17]: < 1%; inhibition of growth at 10 µM [18]: < 1%; inhibition of growth at 10 µM [19]: < 1%; inhibition of growth at 10 µM [20]: < 1%; inhibition of growth at 10 µM [21]: < 1%; inhibition of growth at 10 µM [22]: 33.9%; inhibition of growth at 10 µM [23]: < 1%; inhibition of growth at 10 µM [24]: < 1%; inhibition of growth at 10 µM [25]: < 1%; inhibition of growth at 10 µM [26]: < 1%; inhibition of growth at 10 µM [27]: < 1%; inhibition of growth at 10 µM [28]: < 1%; inhibition of growth at 10 µM [29]: < 1%; inhibition of growth at 10 µM [30]: < 1%; inhibition of growth at 10 µM [31]: < 1%; inhibition of growth at 10 µM [32]: < 1%; inhibition of growth at 10 µM [33]: < 1%; inhibition of growth at 10 µM [34]: < 1%; inhibition of growth at 10 µM [35]: < 1%; inhibition of growth at 10 µM [36]: < 1%; inhibition of growth at 10 µM [37]: < 1%; inhibition of growth at 10 µM [38]: < 1%; inhibition of growth at 10 µM [39]: < 1%; inhibition of growth at 10 µM [40]: < 1%; inhibition of growth at 10 µM [41]: < 1%; inhibition of growth at 10 µM [42]: < 1%; inhibition of growth at 10 µM [43]: 12.5%; inhibition of growth at 10 µM [44]: < 1%; inhibition of growth at 10 µM [45]: < 1%; inhibition of growth at 10 µM [46]: < 1%

Q: Which results are given for `N#Cc1c(-c2ccc(Cl)cc2)nc(N/N=C/c2cccc(F)c2)nc1N1CCOCC1`?
A: inhibition of growth at 10 µM [1]: < 1%; inhibition of growth at 10 µM [2]: 22.3%; inhibition of growth at 10 µM [3]: < 1%; inhibition of growth at 10 µM [4]: 26.2%; inhibition of growth at 10 µM [5]: 10.3%; inhibition of growth at 10 µM [6]: < 1%; inhibition of growth at 10 µM [7]: < 1%; inhibition of growth at 10 µM [8]: < 1%; inhibition of growth at 10 µM [9]: < 1%; inhibition of growth at 10 µM [10]: < 1%; inhibition of growth at 10 µM [11]: 11.6%; inhibition of growth at 10 µM [12]: 27.2%; inhibition of growth at 10 µM [13]: < 1%; inhibition of growth at 10 µM [14]: < 1%; inhibition of growth at 10 µM [15]: 30%; inhibition of growth at 10 µM [16]: 16%; inhibition of growth at 10 µM [17]: < 1%; inhibition of growth at 10 µM [18]: < 1%; inhibition of growth at 10 µM [19]: < 1%; inhibition of growth at 10 µM [20]: < 1%; inhibition of growth at 10 µM [21]: < 1%; inhibition of growth at 10 µM [22]: 35.8%; inhibition of growth at 10 µM [23]: 21.1%; inhibition of growth at 10 µM [24]: < 1%; inhibition of growth at 10 µM [25]: < 1%; inhibition of growth at 10 µM [26]: < 1%; inhibition of growth at 10 µM [27]: < 1%; inhibition of growth at 10 µM [28]: < 1%; inhibition of growth at 10 µM [29]: < 1%; inhibition of growth at 10 µM [30]: < 1%; inhibition of growth at 10 µM [31]: < 1%; inhibition of growth at 10 µM [32]: 17.4%; inhibition of growth at 10 µM [33]: < 1%; inhibition of growth at 10 µM [34]: < 1%; inhibition of growth at 10 µM [35]: < 1%; inhibition of growth at 10 µM [36]: < 1%; inhibition of growth at 10 µM [37]: < 1%; inhibition of growth at 10 µM [38]: 17%; inhibition of growth at 10 µM [39]: 13.7%; inhibition of growth at 10 µM [40]: < 1%; inhibition of growth at 10 µM [41]: < 1%; inhibition of growth at 10 µM [42]: < 1%; inhibition of growth at 10 µM [43]: 37.5%; inhibition of growth at 10 µM [44]: < 1%; inhibition of growth at 10 µM [45]: < 1%; inhibition of growth at 10 µM [46]: 11.2%
